Legend:
[1] = biological target: T1, Receptor-type tyrosine-protein kinase FLT3 (Homo sapiens, UniProt P36888); test: Displacement of [33P]ATP from human recombinant FLT3 domain after 20 mins by scintillation counting
T1 sequence (P36888 whole entry): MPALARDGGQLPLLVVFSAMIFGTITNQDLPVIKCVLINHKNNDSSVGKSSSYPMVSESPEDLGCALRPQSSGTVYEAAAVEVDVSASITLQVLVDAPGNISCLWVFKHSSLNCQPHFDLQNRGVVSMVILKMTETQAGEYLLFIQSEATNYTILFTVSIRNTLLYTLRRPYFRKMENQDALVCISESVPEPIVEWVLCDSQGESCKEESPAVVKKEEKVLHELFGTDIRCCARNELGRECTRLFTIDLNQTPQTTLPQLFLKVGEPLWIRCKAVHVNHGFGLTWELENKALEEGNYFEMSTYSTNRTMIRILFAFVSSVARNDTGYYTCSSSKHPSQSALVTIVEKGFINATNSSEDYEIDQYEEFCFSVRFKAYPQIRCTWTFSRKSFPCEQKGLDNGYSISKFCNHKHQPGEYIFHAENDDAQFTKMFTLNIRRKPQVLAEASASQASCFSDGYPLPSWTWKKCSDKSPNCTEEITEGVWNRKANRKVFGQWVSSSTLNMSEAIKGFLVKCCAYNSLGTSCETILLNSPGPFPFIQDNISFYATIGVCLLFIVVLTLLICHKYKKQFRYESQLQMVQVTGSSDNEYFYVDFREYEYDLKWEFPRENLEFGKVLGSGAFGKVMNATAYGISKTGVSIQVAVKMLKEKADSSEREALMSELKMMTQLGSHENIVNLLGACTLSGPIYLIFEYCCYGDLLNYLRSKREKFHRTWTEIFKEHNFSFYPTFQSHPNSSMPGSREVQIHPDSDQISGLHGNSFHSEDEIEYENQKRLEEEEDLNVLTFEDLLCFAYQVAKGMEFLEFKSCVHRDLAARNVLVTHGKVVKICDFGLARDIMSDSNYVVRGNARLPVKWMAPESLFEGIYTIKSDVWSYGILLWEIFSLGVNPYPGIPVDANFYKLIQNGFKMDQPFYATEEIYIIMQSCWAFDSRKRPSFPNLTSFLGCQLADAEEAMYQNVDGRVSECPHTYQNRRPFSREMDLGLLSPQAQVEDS

[2] = Clearance in iv dosed rat; type: ADME, organism-based; conditions: in vivo
[3] = biological target: Mast/stem cell growth factor receptor Kit (Homo sapiens, UniProt P10721); test: Displacement of [33P]ATP from human recombinant c-KIT domain after 20 mins by scintillation counting
Outline: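 Radiometric kinase assay run in 100 mM HEPES pH 7.5 with 10 mM MgCl2, 25 mM NaCl, 0.01% BSA, 1 mM DTT and 0.5 mg/mL polyE4Y. Enzyme was 5 nM c-KIT with 700 μM 33P-ATP; inhibitor was added from DMSO. The reaction was started with ATP/substrate, run 20 min, stopped with 20% TCA/4 mM ATP, filtered, washed with 5% TCA and counted by scintillation.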

[4] = Half life in iv dosed rat; type: ADME, organism-based; conditions: in vivo
[5] = tested on: MV4-11; test: Cytotoxicity against human MV411 cells
[6] = biological target: T2, Interleukin-1 receptor-associated kinase 4 (Homo sapiens, UniProt Q9NWZ3); test: Inhibition of IRAK4 by spectrophotometry
T2 sequence (Q9NWZ3 whole entry): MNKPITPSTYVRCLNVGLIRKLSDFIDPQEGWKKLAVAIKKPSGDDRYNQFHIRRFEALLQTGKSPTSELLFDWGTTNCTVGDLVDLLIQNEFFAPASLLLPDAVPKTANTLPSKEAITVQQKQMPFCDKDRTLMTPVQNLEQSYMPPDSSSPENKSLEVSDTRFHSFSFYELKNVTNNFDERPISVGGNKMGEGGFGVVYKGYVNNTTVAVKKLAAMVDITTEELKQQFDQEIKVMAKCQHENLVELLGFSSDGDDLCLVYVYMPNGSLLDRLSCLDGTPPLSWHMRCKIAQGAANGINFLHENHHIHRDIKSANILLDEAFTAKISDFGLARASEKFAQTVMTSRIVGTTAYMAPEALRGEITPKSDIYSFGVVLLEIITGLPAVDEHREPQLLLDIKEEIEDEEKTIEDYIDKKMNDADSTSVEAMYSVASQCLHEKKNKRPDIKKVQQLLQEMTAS

[7] = biological target: T3, Aurora kinase A (Homo sapiens, UniProt O14965); test: Inhibition of Aurora A by spectrophotometry
T3 sequence (O14965 whole entry): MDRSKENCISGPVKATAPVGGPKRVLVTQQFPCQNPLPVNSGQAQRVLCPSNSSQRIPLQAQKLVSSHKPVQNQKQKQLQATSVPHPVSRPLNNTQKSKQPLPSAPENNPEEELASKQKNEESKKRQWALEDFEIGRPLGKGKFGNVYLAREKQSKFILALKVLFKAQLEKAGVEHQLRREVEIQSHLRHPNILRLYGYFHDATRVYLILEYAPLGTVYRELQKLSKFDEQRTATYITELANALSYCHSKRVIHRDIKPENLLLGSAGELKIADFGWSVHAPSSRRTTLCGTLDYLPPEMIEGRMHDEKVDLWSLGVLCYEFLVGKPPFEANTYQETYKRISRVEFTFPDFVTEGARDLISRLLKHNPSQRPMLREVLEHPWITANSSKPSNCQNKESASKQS

[8] = biological target: Tyrosine-protein kinase JAK2 (Homo sapiens, UniProt O60674); test: Inhibition of JAK2 by spectrophotometry
Sequence of Tyrosine-protein kinase JAK2 (O60674 whole entry): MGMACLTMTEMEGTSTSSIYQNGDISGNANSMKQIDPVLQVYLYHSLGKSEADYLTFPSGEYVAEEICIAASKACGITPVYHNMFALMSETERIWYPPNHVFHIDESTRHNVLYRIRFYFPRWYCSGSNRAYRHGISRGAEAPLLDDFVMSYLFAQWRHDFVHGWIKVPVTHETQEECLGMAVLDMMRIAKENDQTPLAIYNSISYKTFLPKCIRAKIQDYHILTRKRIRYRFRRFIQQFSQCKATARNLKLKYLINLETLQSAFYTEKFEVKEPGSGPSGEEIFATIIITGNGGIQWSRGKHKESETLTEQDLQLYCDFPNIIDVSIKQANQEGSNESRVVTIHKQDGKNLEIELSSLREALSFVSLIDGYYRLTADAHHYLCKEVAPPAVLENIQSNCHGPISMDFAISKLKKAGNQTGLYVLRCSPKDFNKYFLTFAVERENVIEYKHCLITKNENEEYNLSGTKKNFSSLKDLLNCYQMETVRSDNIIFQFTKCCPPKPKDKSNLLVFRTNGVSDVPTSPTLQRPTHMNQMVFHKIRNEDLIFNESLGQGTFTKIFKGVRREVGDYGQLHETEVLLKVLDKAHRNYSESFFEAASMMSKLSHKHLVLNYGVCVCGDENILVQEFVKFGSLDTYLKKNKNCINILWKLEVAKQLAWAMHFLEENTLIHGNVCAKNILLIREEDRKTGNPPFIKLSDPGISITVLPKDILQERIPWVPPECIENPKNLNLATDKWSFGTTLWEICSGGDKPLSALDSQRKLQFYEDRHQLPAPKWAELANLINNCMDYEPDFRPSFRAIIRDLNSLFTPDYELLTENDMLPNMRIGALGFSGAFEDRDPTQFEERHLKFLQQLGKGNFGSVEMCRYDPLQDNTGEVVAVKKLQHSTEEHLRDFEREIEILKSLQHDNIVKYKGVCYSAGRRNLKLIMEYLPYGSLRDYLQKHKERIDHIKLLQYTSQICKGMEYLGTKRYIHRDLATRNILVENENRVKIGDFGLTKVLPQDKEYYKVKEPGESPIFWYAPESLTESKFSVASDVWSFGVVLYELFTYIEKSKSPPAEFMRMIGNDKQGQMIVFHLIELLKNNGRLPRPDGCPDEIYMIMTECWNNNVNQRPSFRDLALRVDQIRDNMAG

Sequence of Mast/stem cell growth factor receptor Kit (P10721 whole entry, the tested form may be a part): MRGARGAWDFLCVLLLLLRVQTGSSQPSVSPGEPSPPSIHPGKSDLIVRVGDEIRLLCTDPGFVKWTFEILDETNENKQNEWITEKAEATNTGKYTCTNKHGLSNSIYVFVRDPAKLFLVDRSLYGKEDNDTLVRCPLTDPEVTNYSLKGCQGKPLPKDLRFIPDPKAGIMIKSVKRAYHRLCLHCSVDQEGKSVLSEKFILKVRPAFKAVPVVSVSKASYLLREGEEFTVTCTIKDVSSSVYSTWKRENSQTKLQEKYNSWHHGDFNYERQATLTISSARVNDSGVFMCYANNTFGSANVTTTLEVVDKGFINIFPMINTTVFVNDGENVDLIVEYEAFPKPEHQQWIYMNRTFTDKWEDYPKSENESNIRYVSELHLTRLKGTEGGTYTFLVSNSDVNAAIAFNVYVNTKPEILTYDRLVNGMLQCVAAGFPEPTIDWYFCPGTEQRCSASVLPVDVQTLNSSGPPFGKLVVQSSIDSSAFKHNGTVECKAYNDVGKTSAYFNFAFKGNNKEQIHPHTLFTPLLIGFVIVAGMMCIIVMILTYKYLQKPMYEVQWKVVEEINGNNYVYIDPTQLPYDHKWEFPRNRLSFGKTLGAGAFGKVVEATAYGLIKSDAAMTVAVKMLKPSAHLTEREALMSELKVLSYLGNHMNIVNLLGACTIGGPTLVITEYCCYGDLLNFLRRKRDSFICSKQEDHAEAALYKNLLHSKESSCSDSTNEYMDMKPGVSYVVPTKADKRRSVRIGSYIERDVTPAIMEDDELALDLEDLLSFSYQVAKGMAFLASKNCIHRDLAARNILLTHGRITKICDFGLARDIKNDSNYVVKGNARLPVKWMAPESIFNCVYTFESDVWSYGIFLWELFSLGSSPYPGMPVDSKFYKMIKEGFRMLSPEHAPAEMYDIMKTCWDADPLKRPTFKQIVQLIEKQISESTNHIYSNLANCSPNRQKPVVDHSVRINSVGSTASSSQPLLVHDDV

Compound	Ki [1]	clearance [2]	Ki [3]	half-life [4]	IC50 [5]	Ki [6]	Ki [7]	Ki [8]
CN1CCC(c2cccc(Nc3nc(N)n(-c4ccccn4)n3)c2)CC1	< 1 nM	174 mL/min/kg	< 50 nM	2.48 h	< 1 nM	–	–	–
COc1cc(N2CCOCC2)ccc1Nc1nc(N)n(-c2ccc(C#N)cn2)n1	22 nM	–	205 nM	–	–	340 nM	2600 nM	> 4000 nM
COc1ccc(Nc2nc(N)n(-c3ccccn3)n2)cc1OC	2.8 nM	–	9 nM	–	–	43 nM	103 nM	67 nM
Nc1nc(Nc2ccccc2Cl)nn1-c1ccccn1	18 nM	–	–	–	–	1200 nM	2000 nM	> 4000 nM
COc1ccccc1Nc1nc(N)n(-c2ccccn2)n1	15 nM	–	12 nM	–	–	420 nM	> 7000 nM	> 4000 nM
CC(=O)Nc1cccc(Nc2nc(N)n(-c3ccccn3)n2)c1	–	44.6 mL/min/kg	180 nM	2.81 h	15 nM	–	–	–
Nc1nc(Nc2ccc(C(O)CCCN3CCOCC3)cc2)nn1-c1ccccn1 (stereo not given)	–	17.7 mL/min/kg	< 50 nM	1.03 h	1 nM	–	–	–
COc1ccccc1Nc1nc(N)n(-c2cc(NCCN(C)C)ncn2)n1	1 nM	–	270 nM	–	–	78 nM	2100 nM	> 4000 nM
COc1ccc(N2CCOCC2)cc1Nc1nc(N)n(-c2ccccn2)n1	6 nM	–	60 nM	–	–	160 nM	> 4000 nM	> 4000 nM
Nc1nc(Nc2cc(N3CCOCC3)ccc2F)nn1-c1ccccn1	12 nM	–	37 nM	–	–	440 nM	> 3000 nM	590 nM
CN1CCN(c2ccc(Nc3nc(N)n(-c4ccccn4)n3)cc2)CC1	–	84.4 mL/min/kg	–	2.54 h	2 nM	–	–	–
